PLCg1 inh: PLC-gamma1 enzyme inhibitors, primary screen, biochemical, fluorescence, purified enzyme; actives 0.84% (n = 370,000); fluorogenic substrate; inhibition, % at 12.2 µM; AID 720700, 2013; 1-phosphatidylinositol 4,5-bisphosphate phosphodiesterase gamma-1 (Homo sapiens), P19174; in the data active = inhibition above about 9.5%
PLC-beta3 inh: human PLC-beta3 inhibitors, primary screen, biochemical, fluorescence | inhibition, % at 12.2 µM | Purified PLC-beta3, fluorogenic substrate | actives 0.18% (n = 370,000); in the data active = inhibition above about 11%;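 also: 0% = median of compound wells on plate and 100% = full blocker control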
ADAM17 inh: ADAM17 inhibitors, primary screen, biochemical, QFRET; Disintegrin and metalloproteinase domain-containing protein 17 (Homo sapiens), P78536; recombinant ADAM17, EDANS/DABCYL FRET peptide cleavage; inhibition, % at 6.95 µM; actives 0.83% (n = 370,000);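 active = inhibition above the mean of compounds lying between control limits plus 3 SD, set per campaign, cut at about 8.5% in these data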;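 also: 0% = DMSO-only wells as the low control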
TbMetRS inhib: T. brucei MetRS inhibitors, primary screen, biochemical, luminescence; actives 0.4% (n = 360,000); inhibition, % at 11.9 µM; purified T. brucei MetRS, ATP depletion, Kinase-Glo luminescence; methionyl-tRNA synthetase (Trypanosoma brucei brucei); AID 624268, 2012;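 active = inhibition above a per-plate cutoff of the control wells' mean inhibition plus 3 SD, cut at about 5.5% in these data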;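 also: 0% = DMSO wells median and 100% = median of wells with control inhibitor compound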
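Assay system: T. brucei methionyl-tRNA synthetase, purified | Medium: HEPES buffer with MgCl2, KCl, DTT, spermine, BSA, pyrophosphatase | Compound: 11.9 µM single point | Incubation: 15 min enzyme-compound preincubation, 2 h reaction, 10 min detection, 25 °C | Measured by: Kinase-Glo luciferase luminescence reporting remaining unconsumed ATP | Measure: % inhibition normalized to control-well medians | Replication: Singlicate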
ADAM10 inh: human ADAM10 inhibitors, primary screen, biochemical, QFRET, HTS; recombinant ADAM10, EDANS/DABCYL FRET peptide cleavage, 3 h; inhibition, % at 7 µM; actives 0.62% (n = 370,000); AID 720582, 2013;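 active = inhibition above a per-campaign cutoff equal to the mean of compounds falling between control-based bounds plus 3 SD, cut at about 20% in these data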;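 also: 0% = DMSO wells while the 100% control is not disclosed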
Tb MetRS conf: T. brucei MetRS inhibitors, confirmation, biochemical, luminescence | shares compounds with TbMetRS inhib | T. brucei MetRS enzyme, luminescence (ATP depletion) | inhibition, % at 11.9 µM | actives 93% (n = 1,400) | AID 624412, 2012; in the data active = inhibition above about 7%
Jurkat tox: Jurkat T cell cytotoxicity, cytotoxicity control for T. brucei MetRS inhibitor project, luminescence, high throughput. shares compounds with TbMetRS inhib. Jurkat cells viability, ATP luminescence. inhibition, % at 8.3 µM. actives 12% (n = 1,400). AID 624413, 2012; in the data active = inhibition above about 15%;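 also: 0% = vehicle and 100% = reference inhibitor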
TbMetRS FP orth: T. brucei MetRS inhibitors, orthogonal assay for T. brucei MetRS inhibitor project, biochemical, fluorescence polarization; shares compounds with TbMetRS inhib; purified T. brucei MetRS; inhibition, % at 11.9 µM; actives 44% (n = 1,400); AID 651607, 2012; in the data active = inhibition above about 17%;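 also: 0% = vehicle wells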
Active calls of the source: *; nt = not tested or not shown. Hits are enriched below; roughly 2.3% of the tested compounds scored in any of these assays.

SMILES	PLCg1 inh	PLC-beta3 inh	ADAM17 inh	TbMetRS inhib	ADAM10 inh	Tb MetRS conf	Jurkat tox	TbMetRS FP orth
O=C(NCc1cc(Cl)cc(Cl)c1)c1ccc2nc([C@@H]3O[C@H](CO)[C@@H](O)[C@H]3O)[nH]c2c1	-3	2	-5	11*	-13	45*	-2	25*
COc1ccc(NC(=O)c2ccccc2)cc1NS(=O)(=O)c1ccc(F)cc1	0	3	0	1	-2	nt	nt	nt
c1ccc(CCc2cccnc2)cc1	-2	-3	-5	0	-16	nt	nt	nt
O=C(O)c1ccc(Nc2nc3ccc(Cl)cc3[nH]2)cc1	-2	0	1	11*	1	44*	-3	14
COc1ccc(/C=C2\SC(=O)N=C2N)cc1	1	0	-2	22*	-4	67*	1	37*
CN[C@H]1C[C@H]2c3cc(-c4ccccc4)ccc3CCN2C(=O)[C@H]1[C@H](C)O	-46	-60	-21	-1	-86	nt	nt	nt
O=C1CCCCC(=O)[C@H](O)C[C@H](COCc2ccccc2)O1	3	2	0	-1	-2	nt	nt	nt
CCCCN(C)Cc1c(C)[nH]c2ccc(C)cc2c1=O	-1	4	-3	10*	-3	21*	-4	6
CCc1cccc(NC(=O)Cn2cc(C=O)c3ccccc32)c1	0	1	-1	9.0*	10	19*	14	12
CCOc1ccc(CCNC(=O)C2CCCN(S(=O)(=O)N3CCCCC3)C2)cc1OCC (configuration not stated)	0	2	1	-1	-12	nt	nt	nt
O=C1CC(SCc2nc3ccccc3[nH]2)C(=O)N1c1cccc(F)c1 (configuration not stated)	-142	-181	-29	26*	-84	23*	17*	10
Cc1ccnc(NCc2ccc(Br)cc2)c1	-10	-8	-6	6.0*	9	15*	-1	6
CCCN(CC)c1ncnc2[nH]ncc12	2	1	1	0	4	nt	nt	nt
COc1ccc(C2=CN(Cc3ccccc3)CCC2=O)cc1	2	2	-2	0	-1	nt	nt	nt
C#CCOCC1CNC(=S)O1 (configuration not stated)	-3	4	-2	0	-4	nt	nt	nt
CCOc1ccc(NC(C)c2cc(Cl)ccc2O)cc1 (configuration not stated)	-4	0	-4	-1	6	nt	nt	nt
Cc1ccc2nc(NC(=O)CNS(=O)(=O)c3ccc(Br)s3)sc2c1	-8	-13	-8	1	-19	nt	nt	nt
Cc1scc(C(=O)N2CCN(S(C)(=O)=O)CC2)c1-c1ccccc1	2	3	-1	24*	-5	4	2	-3
Cc1ccc(CNC(=O)CSc2nnc3c(n2)[nH]c2ccccc23)cc1	1	3	0	16*	-4	69*	4	45*
N#CC1=C(N)NC(SCC(=O)c2ccccc2)=C(C#N)C12CCCC2	-23	-23	0	-1	-1	nt	nt	nt
COc1ccc(CCn2c(C)cc3c(c2=O)C(c2ccc4c(c2)OCO4)C(C#N)=C(N)O3)cc1OC (configuration not stated)	2	1	1	16*	-2	4	5	7
C[C@H](NC(=O)c1[nH]cnc1C(=O)Nc1ccc(CNC(=O)OC(C)(C)C)cc1)C(=O)OC(C)(C)C	2	-2	11*	0	22*	nt	nt	nt
COC(=O)C[C@H]1CC[C@H](NC(=O)c2cccc(F)c2)[C@@H](CO)O1	4	0	0	0	5	nt	nt	nt
O=C(NCc1cc(Cl)cc(Cl)c1)c1ccc2sc([C@H]3C[C@H](O)[C@@H](CO)O3)nc2c1	2	2	3	27*	-18	69*	7	39*
CSC[C@H]1CN(Cc2cccnc2)C(=O)[C@@H]1CC(=O)Nc1ccc(Br)cc1	-3	1	1	69*	-4	82*	-7	51*

Compound activity as filed in PubChem.
